# Screens from PubChem.
# FAS-TE inh: FAS thioesterase (human) inhibition; P49327; recombinant FAS-TE, OMFH fluorogenic substrate, fluorescence endpoint; inhibition, % at 15 µM; actives 0.67% (n = 360,000);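 active = compounds whose normalised, plate-corrected inhibition of enzyme fluorescence in the single-dose primary screen is 50% or more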;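 note: 0% = DMSO with enzyme and 100% = substrate without enzyme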
# ADAM17 inh: inhibits human ADAM17; actives 0.83% (n = 370,000); inhibition, % at 6.95 µM; P78536; recombinant ADAM17, EDANS/DABCYL FRET peptide cleavage; AID 720648;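 active = inhibition above the mean of compounds lying between control limits plus 3 SD, set per campaign, cut at about 8.5% in these data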;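 note: 0% = DMSO-only wells as the low control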
# Target sequence (P78536 215-824 limits assumed): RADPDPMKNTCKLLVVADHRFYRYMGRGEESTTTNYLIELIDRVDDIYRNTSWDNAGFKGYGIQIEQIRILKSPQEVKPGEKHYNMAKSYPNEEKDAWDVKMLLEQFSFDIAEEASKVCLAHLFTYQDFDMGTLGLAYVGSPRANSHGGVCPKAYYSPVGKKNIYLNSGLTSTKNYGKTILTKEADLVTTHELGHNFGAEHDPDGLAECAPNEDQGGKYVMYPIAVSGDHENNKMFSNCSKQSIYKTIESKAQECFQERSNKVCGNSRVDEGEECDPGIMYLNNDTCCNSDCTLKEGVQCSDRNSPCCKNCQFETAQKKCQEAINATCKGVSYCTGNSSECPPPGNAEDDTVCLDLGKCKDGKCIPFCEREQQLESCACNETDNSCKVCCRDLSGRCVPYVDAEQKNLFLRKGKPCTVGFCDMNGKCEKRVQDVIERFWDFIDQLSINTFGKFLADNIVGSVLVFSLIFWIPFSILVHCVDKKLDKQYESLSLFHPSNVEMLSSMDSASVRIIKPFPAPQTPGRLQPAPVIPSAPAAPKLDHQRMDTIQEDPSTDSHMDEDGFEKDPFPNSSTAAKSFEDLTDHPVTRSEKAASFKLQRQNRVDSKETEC
# ADAM10 inh: ADAM10 inhibition, QFRET primary screen; recombinant ADAM10, EDANS/DABCYL FRET peptide cleavage, 3 h; actives 0.62% (n = 370,000); inhibition, % at 7 µM; O14672; AID 720582;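 active = inhibition above a per-campaign cutoff equal to the mean of compounds falling between control-based bounds plus 3 SD, cut at about 20% in these data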;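 note: 0% = DMSO wells while the 100% control is not disclosed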
# CaV13 FRET inh: Primary screen for inhibitors of IQ motif and Ca2+-dependent inactivation inhibitor domain binding in CACNA1D, Förster resonance energy transfer in living cells, …; HEK cells, CFP/YFP FRET ICDI-IQ, plate reader, 10 min; percent FRET-ratio fall versus neutral wells; inhibition, % at 12.3 µM; actives 0.098% (n = 340,000); AID 743397;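 active = mean replicate inhibition of at least 30% and at least 1% of replicates passing that level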;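 note: 0% = median of the neutral control wells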
# Arrestin-AP2 inh: inhibitors of human beta-arrestin and AP2 interaction; FITC-arrestin peptide / GST-AP2 beads, flow cytometry; AP2 beta2 appendage carries R879A mutation; inhibition, % at 10 µM; actives 0.31% (n = 340,000); AID 504490;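 active = inhibition above a set limit, near 3 SD of compounds lacking own fluorescence, cut at about 54% in these data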;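 note: plate controls were DMSO wells for no effect and 5 µM unlabelled arrestin peptide for full effect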
#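 System: GST-AP2 R879A glutathione beads; medium: PBS, Tween 20 0.05%, BSA 0.1%; reagent: fluorescein-tagged arrestin peptide at 50 nM final; schedule: pre-incubation 12 min, peptide binding 1 h, room temperature; detection: flow cytometry, FL1 (488/535 nm); read-out: inhibition as reduced fluorescein signal on beads, percent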
# CendR NRP1 mod: NRP-1/CendR interaction modulation; FAM-RPARPAR peptide binding to NRP-1, fluorescence polarization; actives 0.85% (n = 360,000); O14786; inhibition, % at 25 µM;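 active = inhibition or corrected inhibition above about 18%, plus a signal ratio from 0.5 to 1.5, limit read from the data, passing the limit was not always enough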
# Arr-AP2 CP1: blocks beta-arrestin peptide binding to human AP2. GST-AP2 beads, FITC arrestin peptide binding, flow cytometry; GST-fused beta2-adaptin appendage, R879A mutant. shares compounds with Arrestin-AP2 inh. inhibition, % at 10 µM. actives 2% (n = 1,300). AID 504908;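 active = inhibition above a set limit, roughly 3 SD of non-fluorescent compound noise, cut at about 38% in these data; inactive = inhibition at or below that limit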;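 note: loss of bead fluorescence from 50 nM FITC arrestin peptide bound to appendage; 0% = negative control wells and 100% = excess unlabelled arrestin peptide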
# GST-FITC bead: counter-screen for beta-arrestin AP2 inhibitors: GST-GSH bead binding; shares compounds with Arrestin-AP2 inh; GST-fluorescein binding to GSH beads, fluorescence; inhibition, % at 10 µM; actives 2% (n = 1,300); AID 588338;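 active = inhibition above 50%, about 3 SD of the inhibition seen with non-fluorescent compounds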;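 note: fluorescein maleimide labelled GST captured on 4 micron glutathione beads; higher means more loss of bead fluorescence from quenching or blocked binding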
# Starred values were filed as active, the others as inactive; i = inactive; · = not tested or not shown. A selection: hits, their analogues and other compounds. The true share with any hit is near 2.9%.
SMILES,FAS-TE inh,ADAM17 inh,ADAM10 inh,CaV13 FRET inh,Arrestin-AP2 inh,CendR NRP1 mod,Arr-AP2 CP1,GST-FITC bead
C=CCN1/C(=C(\C#N)C2=NS(=O)(=O)c3ccccc32)N(C)c2ccccc21,-8.7,-6.2,4.3,-8.3,54.9*,0.1,7.6,-4.5
CSCCC(NC(=O)C1CCC(C)CC1)C(=O)OCC(=O)c1ccc(Cl)cc1 (stereo not given),-5.2,-1.4,-6.3,-3.1,106.5*,-2.4,10.4,-1.4
O=C(CCC1CCN(Cc2nccs2)CC1)Nc1ccccc1,-6.6,0.8,-3.5,-5.3,·,-10.7,·,·
CCOc1ccc(-n2c(COc3ccccc3)nnc2SCC(=O)Nc2ccc(OCc3ccccc3)cc2)cc1,·,2.4,9.7,·,·,·,·,·
Cn1c(SCC(=O)Nc2ccccc2-c2ccccc2)nnc1-c1ccccc1,·,0.9,-10.5,·,·,·,·,·
CC1(C(=O)Nc2cccc3ncccc23)CCN1C(=O)Cc1ccc(-c2ccccc2)cc1 (stereo not given),17.6,-4.4,-12.8,-5.5,·,-9.1,·,·
COc1ccc(C2=NNC(=O)C2(C)Br)cc1 (stereo not given),1.5,2.0,-6.4,-14.5,-13.1,10.5,·,·
CCCCCCCCN1C(=O)[C@@H](CC(=O)N2CCN(C(=O)C3CC3)CC2)C[C@@]2(C(=O)OC)C1=C[C@H](C1CCCC1)O[C@@H]2C,·,2.5,13.8,-4.9,·,·,·,·
Cc1ccc(NC(=O)[C@@H](CC(C)C)NC(=O)[C@@H]2Cc3ccccc3CN2)cc1,3.3,2.9,3.6,-15.6,-11.5,9.4,·,·
CCOC(=O)C1=C(COC(=O)COc2ccc(C#N)cc2)NC(=O)NC1C (stereo not given),-6.3,-0.5,6.9,-5.8,5.2,2.3,2.0,-3.0
Nc1cc(Cl)cc2c1-c1ccc(Cl)cc1C2,37.2,4.7,2.5,-2.3,10.3,1.9,·,·
CCC(CC)C1C(C#N)=C(N)Oc2n[nH]c(C)c21 (stereo not given),-4.9,-3.6,-8.4,-7.5,4.2,-9.7,·,·
O=C(Nc1ccc(F)cc1)N[C@H]1CC[C@H](CCNS(=O)(=O)c2cccc(Cl)c2)O[C@@H]1CO,·,-0.2,2.2,-4.4,·,-1.4,·,·
COc1cccc(C(=O)NCC2CCN(C(=O)C(=O)c3cc4ccccc4o3)CC2)c1,·,-2.2,-2.2,-7.7,·,·,·,·
O=C(NNC(=O)c1ccc(Cl)nc1)c1ccncc1,-5.6,1.1,-12.6,-3.2,57.0*,0.2,-4.0,-4.6
Nc1c(C(=O)NCc2ccc(F)cc2)c2nc3ccccc3nc2n1CCCN1CCOCC1,26.4,-232.0,i,-1.6,12.6,-21.8,·,·
COc1ccc(Cn2ccc3ccc(-c4ccc5ccn(C(=O)c6cccc(OC)c6)c5c4)cc32)cc1,·,-4.1,-30.5,·,·,·,·,·
S=C(NCc1ccco1)Nc1cccc(Cl)c1,2.4,0.0,5.8,-4.3,58.8*,1.7,18.0,-4.9
CN(C)c1ncnc2c1ncn2C1CCCCO1 (stereo not given),-7.7,3.1,-8.3,-7.1,24.3,4.1,·,·
CCCC(=O)N(Cc1cc2cc(OC)ccc2[nH]c1=O)c1ccc(OC)cc1,-0.4,-71.8,-257.7,-4.6,·,7.9,·,·
CCOC(=O)C1(Cc2ccc(OC)cc2)CCN(S(C)(=O)=O)CC1,-4.7,-1.7,-2.3,2.9,12.1,0.2,·,·
CCC(O)c1cnc(OCc2ccccc2)nc1OCc1ccccc1 (stereo not given),15.5,0.9,-0.5,-9.9,·,-0.8,·,·
Cc1cc(NC(=O)c2cnn3c(C(F)(F)F)cc(-c4ccccc4)nc23)no1,23.9,-5.1,-11.5,-8.3,-0.1,3.6,2.6,-17.0
CCCOc1ccc(C2C(C(=O)c3ccc(C)o3)=C(O)C(=O)N2Cc2ccco2)cc1OCC (stereo not given),-2.1,4.0,9.8,-5.7,64.4*,16.4,6.7,1.7
CSc1nc2c(c(=O)n1Cc1ccccc1)SC(C)C2 (stereo not given),13.8,3.1,-1.0,·,55.5*,5.6,-4.6,-1.7
SMILES,FAS-TE inh,ADAM17 inh,ADAM10 inh,CaV13 FRET inh,Arrestin-AP2 inh,CendR NRP1 mod,Arr-AP2 CP1,GST-FITC bead
Cc1nnc(SCCn2c(Br)nc3c2c(=O)[nH]c(=O)n3C)s1,-6.2,-3.1,6.0,·,94.8*,16.4,-10.2,-2.7
CCn1c(O)c2ccc(C(=O)N=NC(=O)c3ccccc3)cc2c1O,4.3,-0.4,-8.1,-10.5,57.8*,-7.6,13.2,-4.6
CCOc1ccccc1N1CCN(C(=O)CC(C)(C)C)CC1,-6.9,-0.4,1.8,10.7,54.9*,11.4,5.2,-5.8
Cc1ccc(NC(=O)Cc2cccc(OC(F)(F)F)c2)c(S(=O)(=O)N2CCOCC2)c1,·,0.1,-0.4,·,·,·,·,·
CCCCNC(=O)C1(C)CCN1C(=O)c1ccc2sccc2c1 (stereo not given),-8.2,-2.3,-11.0,-10.2,·,4.2,·,·
COc1ccc(-c2cc(C(F)F)n3ncc(C(=O)N4CCCc5ccccc54)c3n2)cc1,-0.9,-31.7,-116.3,-0.5,105.5*,-2.8,8.2,65.5*
O=C(NCCC(F)(F)F)C1Cc2c(-c3ccc(Cl)cc3)ccnc2O1 (stereo not given),4.3,0.7,-0.9,-5.0,·,27.0*,·,·
CCC(c1nnnn1-c1ccc2c(c1)OCCO2)N1CCc2ccccc2C1 (stereo not given),8.7,-0.6,-0.3,-4.8,·,11.9,·,·
CCOC(=O)CN1C(=O)[C@]2(OCCC=C[C@H]2C)c2cc(OC)ccc21,·,-5.4,-14.7,-4.4,·,·,·,·
CCOC(=O)C1=C(COC(=O)COc2ccccc2C#N)NC(=O)NC1C (stereo not given),-3.8,1.5,7.3,-5.5,-15.2,-6.8,-13.8,-2.5
CCCc1cc(=O)oc2cc(C)cc(OCC(=O)N3C[C@H]4C[C@@H](C3)c3cccc(=O)n3C4)c12,1.4,-54.1,-230.7,·,·,-6.8,·,·
OC(c1ccccc1)(c1ccccc1)C1CCN(CCCOc2ccc(Br)cc2)CC1,·,6.3,9.0,·,·,·,·,·
Cc1cccn2cc(-c3ccc(NC(=O)Cc4ccccc4)cc3)nc12,-0.3,-10.1,-45.2,-6.2,95.9*,-41.2,-1.3,-1.4
COc1cc(OC)cc(C(=O)Nc2ccc(S(=O)(=O)Nc3ncccn3)cc2)c1,-8.7,-7.2,-2.8,-1.8,54.7*,-2.6,-3.7,-2.7
